Data on 20 molecules can be found in PubChem BioAssay.

Assay [1] can be described thus: Her2 expression decrease, cell viability multiplex – SKBR3 breast tumor cells, AlphaScreen, ATP viability, primary screen (AID 461).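 For Her2 level: lower value means less Her2 protein in the cells.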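 For viability: percent of carrier control wells set as 100% viability.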 Conditions: SKBR3 Her2 protein level, 18-24 h, measured here: SKBR3 viability, ATP luminescence, at 10 µM.
Assay [2] concerns the target Receptor tyrosine-protein kinase erbB-2 (Homo sapiens) (UniProt P04626). The assay is described as above. Conditions: 18-24 h, at 10 µM, stronger effect = lower value.
Assay [3] in a line: reduced viability of SK-BR-3 breast cancer cells – cell-based, 24 h, human, pilot screen (AID 572;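 active = viability at or below 10% of carrier control in both of two separate runs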;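 note: compound exposure lasted between 18 and 24 h rather than exactly 24 h; 100% = carrier-treated control wells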). The note with it: SK-BR-3 viability, CellTiter-Glo luminescence, at 10 µM, stronger effect = lower value.
Assay [4] in a line: HUVEC growth inhibition – cell-based, human, primary screen (AID 575;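 active = viability at or below 30% in both replicate assays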;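 note: 100% = median of untreated cell wells with 0.1% DMSO on each plate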). Conditions: HUVEC proliferation, CellTiter-Glo luminescence, 72 h; at 10 µM; stronger effect = lower value. A digest of the protocol:
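system = HUVEC primary cells | amount = 1250 cells/well | buffer or medium = supplemented EBM, 2% fetal bovine serum | dosing = single-point 10 µM, DMSO 0.1% final | times = 72 h compound incubation | detection = CTG luminescence | read-out = % viability relative to median vehicle-well signal on each plate | control set = vehicle and MePR control wells | format = collagen-coated 384-well format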

Assay [5] is described as follows: H69AR cell proliferation blockers – human, duplicate replicates, primary screen (AID 580;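 active = viability at or under a set limit in both replicates, limit being median viability minus 3 SD, cut at about 48% in these data, passing the limit was not always enough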;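 note: 100% = mean luminescence of untreated wells and 0% = no signal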). Conditions: H69AR lung tumor cells viability, ATP luminescence, 72 h; at 10 µM; stronger effect = lower value.
Assay [6] in a line: MRP1 drug-resistance reversers in H69AR cells – cell-based, doxorubicin co-treatment, pilot screen (AID 601;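 active = viability loss from added drug above about 55%, and viability with drug at most 40%, in both replicates, limit read from the data, passing the limit was not always enough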). The note with it: CellTiter-Glo, 72 h, at 10 µM; for differential viability (reversal): stronger effect = higher value.
The mark [7] stands for this setting: H69AR cells + 2 uM doxorubicin, measured here: viability with 2 uM doxorubicin, stronger effect = lower value.
The mark [8] stands for this setting: H69AR cells, compound alone cytotoxicity.

Calls of active or inactive are those of the source.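 Rule for the calls, unless noted: active = Her2 level under about 52% in both replicate screens, with viability over 70% of control (limit read from the data); inconclusive = Her2 under the limit in one screen only, or viability under 70%; inactive = Her2 level above the set limit.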

Sequence of Receptor tyrosine-protein kinase erbB-2 (Homo sapiens) (P04626 whole entry, looked up): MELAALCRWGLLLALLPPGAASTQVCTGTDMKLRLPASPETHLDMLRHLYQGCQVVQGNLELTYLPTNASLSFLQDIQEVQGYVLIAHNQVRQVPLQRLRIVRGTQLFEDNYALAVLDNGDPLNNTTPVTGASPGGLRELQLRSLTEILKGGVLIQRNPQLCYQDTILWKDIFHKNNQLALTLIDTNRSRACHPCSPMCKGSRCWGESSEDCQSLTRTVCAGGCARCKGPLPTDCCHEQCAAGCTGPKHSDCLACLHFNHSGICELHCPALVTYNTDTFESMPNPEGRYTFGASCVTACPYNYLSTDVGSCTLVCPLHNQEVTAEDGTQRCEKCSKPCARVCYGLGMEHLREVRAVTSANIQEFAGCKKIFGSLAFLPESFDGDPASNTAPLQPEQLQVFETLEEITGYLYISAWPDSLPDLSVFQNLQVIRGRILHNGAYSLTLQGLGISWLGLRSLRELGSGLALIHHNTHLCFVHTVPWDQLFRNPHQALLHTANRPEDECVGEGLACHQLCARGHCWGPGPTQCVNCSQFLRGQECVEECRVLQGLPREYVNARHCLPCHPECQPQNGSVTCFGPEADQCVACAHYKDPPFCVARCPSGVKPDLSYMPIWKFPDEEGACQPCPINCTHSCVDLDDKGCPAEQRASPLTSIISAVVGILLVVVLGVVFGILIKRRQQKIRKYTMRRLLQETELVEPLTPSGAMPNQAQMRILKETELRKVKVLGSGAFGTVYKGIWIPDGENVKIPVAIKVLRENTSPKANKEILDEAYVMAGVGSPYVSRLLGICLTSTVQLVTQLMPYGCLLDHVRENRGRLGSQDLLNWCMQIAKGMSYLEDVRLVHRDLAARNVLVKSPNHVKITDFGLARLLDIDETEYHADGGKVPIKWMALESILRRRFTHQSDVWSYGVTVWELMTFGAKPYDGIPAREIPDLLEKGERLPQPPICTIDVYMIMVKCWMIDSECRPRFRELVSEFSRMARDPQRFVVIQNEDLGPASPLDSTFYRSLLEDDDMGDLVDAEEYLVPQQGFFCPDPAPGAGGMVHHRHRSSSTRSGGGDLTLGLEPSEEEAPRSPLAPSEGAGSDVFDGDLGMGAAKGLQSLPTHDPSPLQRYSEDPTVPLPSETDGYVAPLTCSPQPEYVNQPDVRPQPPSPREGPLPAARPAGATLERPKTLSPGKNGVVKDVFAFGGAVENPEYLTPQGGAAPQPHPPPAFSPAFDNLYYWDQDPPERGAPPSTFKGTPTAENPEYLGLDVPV

One may read the viability as a read-out of living cells in per cent, often relative to untreated cells. As for `CN(CCO)CC(O)Cn1cnc2c1c(=O)n(C)c(=O)n2C` (stereo not given) (tested in a mixture with another compound), the viability in assay [1] is 87%; in assay [3] it was 87% (inactive); in assay [4], 94.1% (inactive); in assay [5] it was 83.6% (inactive); in assay [6] (setting [7]), 85.9%; in assay [6] (setting [8]), 83.6%. The Her2 level in assay [2] was 88.5% (inactive). Besides, the differential viability (reversal) in assay [6] (H69AR cells + 2 uM doxorubicin) is -2.31% (inactive).
For `COc1ccc2cc([C@H](C)C(=O)O)ccc2c1`, the viability is 93.5% in assay [1]; 93.5% (inactive) in assay [3]; 111% (inactive) in assay [4]; 94.8% (inactive) in assay [5]; 83% in assay [6] (setting [7]); 94.8% in assay [6] (setting [8]). Further, the Her2 level in assay [2] is 107% (inactive). Moreover, in assay [6] (H69AR cells + 2 uM doxorubicin), the differential viability (reversal) was 11.8% (inactive).
Regarding `COc1ccc([C@@H]2Sc3ccccc3N(CCN(C)C)C(=O)[C@@H]2OC(C)=O)cc1`, the viability in assay [1] was 76%; in assay [3], 76% (inactive); in assay [4], 100% (inactive); in assay [5], 92.1% (inactive); in assay [6] (setting [7]) it was 103%; in assay [6] (setting [8]) it was 92.1%. Further, the Her2 level in assay [2] was 106% (inactive). The differential viability (reversal) in assay [6] (H69AR cells + 2 uM doxorubicin) was -11.2% (inactive).
Take `NS(=O)(=O)c1cc2c(cc1C(F)(F)F)NC(Cc1ccccc1)NS2(=O)=O` (stereo not given): the viability in assay [1] is 106%; in assay [3], 106% (inactive); in assay [4], 83.9% (inactive); in assay [5], 88.9% (inactive); in assay [6] (setting [7]) it was 94.3%; in assay [6] (setting [8]), 88.9%. In addition, the Her2 level in assay [2] is 114% (inactive). Moreover, the differential viability (reversal) in assay [6] (H69AR cells + 2 uM doxorubicin) was -5.48% (inactive).
With `CC(C)(S)[C@@H](N)C(=O)O`, the viability was 102% in assay [1]; 102% (inactive) in assay [3]; 106% (inactive) in assay [4]; 110% (inactive) in assay [5]; 94.3% in assay [6] (setting [7]); 110% in assay [6] (setting [8]). Further, the Her2 level in assay [2] is 93% (inactive). In assay [6] (H69AR cells + 2 uM doxorubicin), the differential viability (reversal) was 15.4% (inactive).
For `CCS(=O)(=O)CCn1c([N+](=O)[O-])cnc1C`, the viability in assay [1] was 89.5%; in assay [3] it was 89.5% (inactive); in assay [4], 105% (inactive); in assay [5] it was 100% (inactive); in assay [6] (setting [7]), 90.9%; in assay [6] (setting [8]), 100%. Besides, in assay [2], the Her2 level is 122% (inactive). For the same molecule, the differential viability (reversal) in assay [6] (H69AR cells + 2 uM doxorubicin) is 9.26% (inactive).
With `c1ccc2c(CC3=NCCN3)cccc2c1`, the viability in assay [1] was 101%; in assay [3], 101% (inactive); in assay [4], 91.7% (inactive); in assay [5], 93.8% (inactive); in assay [6] (setting [7]), 78.9%; in assay [6] (setting [8]), 93.8%. The Her2 level in assay [2] is 99.5% (inactive). Also, the differential viability (reversal) in assay [6] (H69AR cells + 2 uM doxorubicin) is 14.9% (inactive).
On to `COc1ccc(C2CNC(=O)C2)cc1OC1CCCC1` (stereo not given), for which the viability in assay [1] was 115%; in assay [3] it was 115% (inactive); in assay [4] it was 114% (inactive); in assay [5], 109% (inactive); in assay [6] (setting [7]) it was 90.6%; in assay [6] (setting [8]) it was 109%. The Her2 level in assay [2] was 121% (inactive). Moreover, the differential viability (reversal) in assay [6] (H69AR cells + 2 uM doxorubicin) was 18.8% (inactive).
As for `Cc1ccccc1C(OCCN(C)C)c1ccccc1` (stereo not given), the viability in assay [1] was 93%; in assay [3], 93% (inactive); in assay [4], 98.9% (inactive); in assay [5], 91.3% (inactive); in assay [6] (setting [7]), 80.5%; in assay [6] (setting [8]) it was 91.3%. Moreover, in assay [2], the Her2 level was 86% (inactive). Besides, the differential viability (reversal) in assay [6] (H69AR cells + 2 uM doxorubicin) is 10.8% (inactive).
For `CCC1(c2ccccc2)C(=O)NCNC1=O`, the viability in assay [1] is 96.5%; in assay [3], 96.5% (inactive); in assay [4] it was 116% (inactive); in assay [5] it was 102% (inactive); in assay [6] (setting [7]), 85.7%; in assay [6] (setting [8]) it was 102%. In assay [2], the Her2 level was 102% (inactive). In assay [6] (H69AR cells + 2 uM doxorubicin), the differential viability (reversal) was 16.5% (inactive).
In the case of `CC(=O)OCC(=O)[C@@]12OC3(CCCC3)O[C@@H]1C[C@H]1[C@@H]3CCC4=CC(=O)C=C[C@]4(C)[C@@]3(F)[C@@H](O)C[C@@]12C`, the viability in assay [1] is 132%; in assay [3] it was 132% (inactive); in assay [4] it was 86.6% (inactive); in assay [5], 83.1% (inactive); in assay [6] (setting [7]), 80.3%; in assay [6] (setting [8]) it was 83.1%. In addition, in assay [2], the Her2 level is 91.5% (inactive). Also, in assay [6] (H69AR cells + 2 uM doxorubicin), the differential viability (reversal) was 2.75% (inactive).
In the case of `Cc1cccc(CN2CCN(C(c3ccccc3)c3ccc(Cl)cc3)CC2)c1` (stereo not given), the viability in assay [1] was 83%; in assay [3], 83% (inactive); in assay [4], 96.4% (inactive); in assay [5] it was 96.8% (inactive); in assay [6] (setting [7]), 95.8%; in assay [6] (setting [8]), 96.8%. In addition, the Her2 level in assay [2] is 93.5% (inactive). In addition, the differential viability (reversal) in assay [6] (H69AR cells + 2 uM doxorubicin) is 1.06% (inactive).
`CN(C)CCCN1c2ccccc2CCc2ccccc21`: the viability in assay [1] is 105%; in assay [3] it was 105% (inactive); in assay [4], 81% (inactive); in assay [5] it was 77.7% (inactive); in assay [6] (setting [7]), 73.5%; in assay [6] (setting [8]), 77.7%. For the same molecule, in assay [2], the Her2 level was 104% (inactive). Besides, in assay [6] (H69AR cells + 2 uM doxorubicin), the differential viability (reversal) is 4.16% (inactive).
As for `CC1(C)O[C@@H]2C[C@H]3[C@@H]4C[C@H](F)C5=CC(=O)C=C[C@]5(C)[C@@]4(F)[C@@H](O)C[C@]3(C)[C@]2(C(=O)CO)O1`, the viability was 94% in assay [1]; 94% (inactive) in assay [3]; 90.5% (inactive) in assay [4]; 94.1% (inactive) in assay [5]; 92.2% in assay [6] (setting [7]); 94.1% in assay [6] (setting [8]). Besides, in assay [2], the Her2 level is 110% (inactive). In addition, in assay [6] (H69AR cells + 2 uM doxorubicin), the differential viability (reversal) is 1.96% (inactive).
For `CO[C@@]1(NC(=O)CSCC#N)C(=O)N2C(C(=O)O)=C(CSc3nnnn3C)CS[C@@H]21`, the viability in assay [1] was 110%; in assay [3], 110% (inactive); in assay [4], 97% (inactive); in assay [5], 95% (inactive); in assay [6] (setting [7]), 101%; in assay [6] (setting [8]), 95%. The Her2 level in assay [2] was 136% (inactive). The differential viability (reversal) in assay [6] (H69AR cells + 2 uM doxorubicin) is -5.77% (inactive).
In the case of `Nc1nc(F)nc2c1ncn2[C@@H]1O[C@H](CO)[C@@H](O)[C@@H]1O`, the viability in assay [1] was 97%; in assay [3], 97% (inactive); in assay [4], 65.7% (inactive); in assay [5], 103% (inactive); in assay [6] (setting [7]), 106%; in assay [6] (setting [8]), 103%. For the same molecule, the Her2 level in assay [2] was 104% (inactive). For the same molecule, in assay [6] (H69AR cells + 2 uM doxorubicin), the differential viability (reversal) is -2.94% (inactive).
Turning to `CN1CCC(=C2c3ccccc3CC(=O)c3sccc32)CC1`, the viability in assay [1] is 96%; in assay [3], 96% (inactive); in assay [4], 76.4% (inactive); in assay [5] it was 91.4% (inactive); in assay [6] (setting [7]), 79.6%; in assay [6] (setting [8]) it was 91.4%. Besides, the Her2 level in assay [2] was 87% (inactive). Also, the differential viability (reversal) in assay [6] (H69AR cells + 2 uM doxorubicin) is 11.8% (inactive).
As for `Cc1cccc(C)c1NC(=O)C1CCCCN1C` (stereo not given), the viability in assay [1] was 108%; in assay [3], 108% (inactive); in assay [4], 104% (inactive); in assay [5] it was 99.7% (inactive); in assay [6] (setting [7]), 87.7%; in assay [6] (setting [8]), 99.7%. Besides, in assay [2], the Her2 level was 101% (inactive). Moreover, in assay [6] (H69AR cells + 2 uM doxorubicin), the differential viability (reversal) was 12% (inactive).
Consider `CC1(C)S[C@@H]2[C@H](NC(=O)Cc3ccccc3)C(=O)N2[C@H]1C(=O)O`, for which the viability in assay [1] was 94.5%; in assay [3], 94.5% (inactive); in assay [4], 95.4% (inactive); in assay [5], 109% (inactive); in assay [6] (setting [7]), 95.6%; in assay [6] (setting [8]), 109%. The Her2 level in assay [2] is 94.5% (inactive). For the same molecule, the differential viability (reversal) in assay [6] (H69AR cells + 2 uM doxorubicin) is 13.5% (inactive).
Consider `CC(C)CCNC(=O)[C@H](CC(C)C)NC(=O)[C@H]1O[C@@H]1C(=O)O`, for which the viability was 104% in assay [1]; 104% (inactive) in assay [3]; 95.9% (inactive) in assay [4]; 100% (inactive) in assay [5]; 94.5% in assay [6] (setting [7]); 100% in assay [6] (setting [8]). Besides, the Her2 level in assay [2] is 112% (inactive). Further, the differential viability (reversal) in assay [6] (H69AR cells + 2 uM doxorubicin) was 5.67% (inactive).
